Read-outs that look alike come from different tables or passages of the source.
What was measured:
[1] = with strong CYP3A inhibitor clarithromycin; cited from earlier work
[2] = system: BTK; conditions: cited from earlier work
[3] = Blood-to-plasma partition ratio; assay type: in vitro ADME
[4] = cited from earlier work
[5] = molecular target: CYP2C19 (Homo sapiens, UniProt P33261); assay: In vitro competitive inhibition of CYP2C19; assay type: in vitro ADME; conditions: read-out: CYP2C19 Ki; reversible inhibition
Chain of CYP2C19 (P33261 whole entry): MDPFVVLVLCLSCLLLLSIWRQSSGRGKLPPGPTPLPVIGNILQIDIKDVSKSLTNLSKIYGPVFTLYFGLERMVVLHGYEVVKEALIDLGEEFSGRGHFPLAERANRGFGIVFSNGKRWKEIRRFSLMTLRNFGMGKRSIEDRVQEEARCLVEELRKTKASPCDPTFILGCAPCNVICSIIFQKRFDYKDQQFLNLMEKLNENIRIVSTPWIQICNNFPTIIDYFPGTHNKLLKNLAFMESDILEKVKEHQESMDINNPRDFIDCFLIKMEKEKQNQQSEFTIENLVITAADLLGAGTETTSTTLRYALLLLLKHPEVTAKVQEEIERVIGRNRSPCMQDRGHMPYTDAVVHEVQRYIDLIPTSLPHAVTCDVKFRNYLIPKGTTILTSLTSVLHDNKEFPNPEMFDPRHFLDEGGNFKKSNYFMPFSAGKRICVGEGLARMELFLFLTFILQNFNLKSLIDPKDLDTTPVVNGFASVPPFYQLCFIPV

[6] = molecular target: CYP2C9 (Homo sapiens, UniProt P11712); assay: In vitro competitive inhibition of CYP2C9; assay type: in vitro ADME
Chain of CYP2C9 (P11712 whole entry): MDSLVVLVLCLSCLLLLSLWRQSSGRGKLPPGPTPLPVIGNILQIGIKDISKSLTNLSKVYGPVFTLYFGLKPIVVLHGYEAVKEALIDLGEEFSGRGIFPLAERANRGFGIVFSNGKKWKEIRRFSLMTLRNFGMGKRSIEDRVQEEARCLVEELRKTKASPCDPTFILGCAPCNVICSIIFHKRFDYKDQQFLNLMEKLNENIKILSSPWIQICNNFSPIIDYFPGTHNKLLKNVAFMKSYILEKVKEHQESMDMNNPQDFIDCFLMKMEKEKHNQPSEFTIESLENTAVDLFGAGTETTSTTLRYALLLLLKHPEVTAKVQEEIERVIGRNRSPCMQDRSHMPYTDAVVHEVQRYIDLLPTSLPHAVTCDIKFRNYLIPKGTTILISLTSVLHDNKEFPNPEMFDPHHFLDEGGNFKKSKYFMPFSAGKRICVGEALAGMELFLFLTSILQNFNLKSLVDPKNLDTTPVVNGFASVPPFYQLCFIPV

[7] = Unbound fraction in plasma; assay type: in vitro ADME
[8] = cited from earlier work; remark: listed apart in the source
[9] = molecular target: T1, CYP2C8 (Homo sapiens, UniProt P10632); assay: In vitro competitive and time-dependent inhibition of CYP2C8; assay type: in vitro ADME
T1 sequence (P10632 1-490): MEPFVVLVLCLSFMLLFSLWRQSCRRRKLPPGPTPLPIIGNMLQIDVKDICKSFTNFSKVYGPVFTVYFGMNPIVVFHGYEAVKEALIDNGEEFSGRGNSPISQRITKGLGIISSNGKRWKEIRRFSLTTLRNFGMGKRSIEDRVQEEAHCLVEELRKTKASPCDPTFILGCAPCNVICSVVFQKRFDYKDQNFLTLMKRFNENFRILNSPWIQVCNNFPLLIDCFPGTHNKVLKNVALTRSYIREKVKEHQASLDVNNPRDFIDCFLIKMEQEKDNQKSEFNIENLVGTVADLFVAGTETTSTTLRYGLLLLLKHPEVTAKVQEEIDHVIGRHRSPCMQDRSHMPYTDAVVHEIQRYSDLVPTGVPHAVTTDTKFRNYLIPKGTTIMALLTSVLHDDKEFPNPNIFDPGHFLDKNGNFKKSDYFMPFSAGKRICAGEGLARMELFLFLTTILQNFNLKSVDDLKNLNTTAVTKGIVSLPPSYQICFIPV

[10] = Physicochemical properties; conditions: Experimental data
[11] = system: CYP3A4; assay: Clearance of ACP-5862 in human liver microsomes; assay type: in vitro ADME; conditions: assigned to CYP3A4
[12] = Clinical pharmacokinetics of acalabrutinib and ACP-5862; assay type: in vivo, human; conditions: ACE-HV-001, oral
Method in brief: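 Healthy subjects in a phase I dose-escalation study (ACE-HV-001) received single oral acalabrutinib doses of 25, 50, 75 or 100 mg (cohorts 3–6). In vivo total clearance was taken from this study's plasma concentration–time data.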

[13] = molecular target: T2, P-gp (Homo sapiens, UniProt P08183); assay: Efflux in MDCKII-MDR1 cells; assay type: in vitro ADME; conditions: dog, MDCK-MDR1
T2 sequence (P08183 whole entry): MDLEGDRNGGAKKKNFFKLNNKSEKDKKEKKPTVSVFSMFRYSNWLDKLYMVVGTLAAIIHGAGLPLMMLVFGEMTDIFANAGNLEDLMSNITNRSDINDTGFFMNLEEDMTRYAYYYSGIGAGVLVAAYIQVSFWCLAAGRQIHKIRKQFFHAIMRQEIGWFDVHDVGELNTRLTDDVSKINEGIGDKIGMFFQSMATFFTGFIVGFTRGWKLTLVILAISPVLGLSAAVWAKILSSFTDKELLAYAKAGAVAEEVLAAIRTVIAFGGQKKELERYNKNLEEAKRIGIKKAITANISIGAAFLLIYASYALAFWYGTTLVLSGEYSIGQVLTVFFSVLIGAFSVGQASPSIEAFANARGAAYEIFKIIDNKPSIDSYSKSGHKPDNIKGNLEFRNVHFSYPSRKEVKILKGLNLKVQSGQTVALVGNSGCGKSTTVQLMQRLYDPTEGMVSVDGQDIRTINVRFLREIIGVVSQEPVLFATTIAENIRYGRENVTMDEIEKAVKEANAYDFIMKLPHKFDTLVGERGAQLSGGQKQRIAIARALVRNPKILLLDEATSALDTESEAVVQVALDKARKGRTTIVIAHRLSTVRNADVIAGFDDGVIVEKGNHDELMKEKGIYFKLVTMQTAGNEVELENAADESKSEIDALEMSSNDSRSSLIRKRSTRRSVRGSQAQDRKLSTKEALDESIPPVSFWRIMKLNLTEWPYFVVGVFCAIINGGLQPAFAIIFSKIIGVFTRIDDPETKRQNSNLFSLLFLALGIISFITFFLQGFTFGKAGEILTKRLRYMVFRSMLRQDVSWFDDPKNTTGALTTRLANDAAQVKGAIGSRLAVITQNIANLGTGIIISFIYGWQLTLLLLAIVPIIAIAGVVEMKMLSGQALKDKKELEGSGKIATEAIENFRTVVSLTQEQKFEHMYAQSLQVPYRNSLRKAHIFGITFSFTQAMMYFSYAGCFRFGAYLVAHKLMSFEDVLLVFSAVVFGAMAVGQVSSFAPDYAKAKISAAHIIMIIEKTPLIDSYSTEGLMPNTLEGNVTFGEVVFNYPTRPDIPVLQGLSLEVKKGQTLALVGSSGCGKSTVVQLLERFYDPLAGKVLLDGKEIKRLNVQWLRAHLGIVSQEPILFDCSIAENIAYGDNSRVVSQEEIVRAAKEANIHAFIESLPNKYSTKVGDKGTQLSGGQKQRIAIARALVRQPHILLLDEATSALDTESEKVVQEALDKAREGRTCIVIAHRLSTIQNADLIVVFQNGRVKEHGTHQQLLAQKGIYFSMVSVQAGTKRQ

[14] = system: CYP2B6; assay: In vitro CYP induction, CYP2B6 marker substrate; assay type: in vitro ADME; conditions: any concentration evaluated
[15] = system: patients with relapsed/refractory mantle cell lymphoma; conditions: median follow-up 15.2 months; cited from earlier work
[16] = molecular target: T2, P-gp; assay: In vitro P-gp inhibition; assay type: in vitro ADME
[17] = system: CYP1A2; assay: In vitro CYP induction, CYP1A2 marker substrate; assay type: in vitro ADME; conditions: any concentration evaluated
[18] = system: CYP3A4; assay type: in vitro ADME; conditions: any concentration evaluated
[19] = molecular target: CYP3A4 (Homo sapiens, UniProt P08684); assay: biochemical; assay type: in vitro ADME
Chain of CYP3A4 (Homo sapiens, UniProt P08684) (P08684 whole entry): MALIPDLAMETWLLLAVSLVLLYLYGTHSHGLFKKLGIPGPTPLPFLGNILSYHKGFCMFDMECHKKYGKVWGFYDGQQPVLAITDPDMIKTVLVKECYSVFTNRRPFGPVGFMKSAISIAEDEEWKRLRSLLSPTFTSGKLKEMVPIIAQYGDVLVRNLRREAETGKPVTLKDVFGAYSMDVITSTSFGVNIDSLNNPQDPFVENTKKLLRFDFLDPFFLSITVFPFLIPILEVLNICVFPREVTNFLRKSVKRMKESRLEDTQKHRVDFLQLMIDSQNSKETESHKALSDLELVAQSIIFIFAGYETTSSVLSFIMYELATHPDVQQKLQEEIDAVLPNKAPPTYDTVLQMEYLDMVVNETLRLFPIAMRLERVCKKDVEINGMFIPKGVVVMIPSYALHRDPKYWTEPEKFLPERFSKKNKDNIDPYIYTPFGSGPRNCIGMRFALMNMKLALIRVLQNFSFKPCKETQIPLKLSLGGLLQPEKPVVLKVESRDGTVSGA

[20] = system: human hepatocytes; assay: Metabolite profiling of 14C-acalabrutinib in human hepatocytes; assay type: in vitro ADME; conditions: 20 μM 14C-acalabrutinib
Method in brief: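 14C-labelled test compound at 20 μM was incubated with human hepatocytes from two male donors for qualitative metabolite profiling. Metabolism was apportioned between glutathione and CYP-mediated pathways, and the CYP3A share of CYP metabolite formation was estimated.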

[21] = clinical DDI study with rifampicin; cited from earlier work
[22] = system: patients with relapsed CLL; conditions: median follow-up 14.3 months; cited from earlier work
[23] = PBPK model input parameters predicted, optimized or estimated in Simcyp; set-up: species or system human

Q: For `CCN1CCN(Cc2ccc(Nc3ncc(F)c(-c4cc(F)c5nc(C)n(C(C)C)c5c4)n3)nc2)CC1` [abemaciclib], which increase in exposure [1] is on record?
A: The increase in exposure was 3.4 fold.

Q: For `CC#CC(=O)NCCCC(=O)c1nc(-c2ccc(C(=O)Nc3ccccn3)cc2)c2c(N)nccn12` [ACP‐5862], which “potency for BTK inactivation relative to parent acalabrutinib” value [2] is on record?
A: The value was ~ 50%.

Q: And the “B/P ratio (blood-to-plasma ratio)” value ([3]; Experimental data)?
A: The value was 0.65.

Q: What about the “ACP-5862-related metabolites, share of total dose” value ([4]; human mass balance study) of the same compound?
A: The value was 10%.

Q: And the Ki [5]?
A: Its Ki is 8.5 µM.

Q: And the Ki ([6]; read-out: CYP2C9 Ki, reversible inhibition)?
A: Its Ki is 3.35 µM.

Q: And the “fu,plasma (unbound fraction in plasma)” value ([7]; Experimental data)?
A: The value was 0.013.

Q: What about the “CLR (renal clearance)” value ([8]; ACP-5862, reported in ACE-HV-009) of the same compound?
A: Its value is 0.3 L/h.

Q: And the half-life ([8]; ACP-5862 after single oral dose of 100 mg acalabrutinib)?
A: Its half-life is 6.9 h.

Q: What about the Ki ([9]; read-out: CYP2C8 KI, time-dependent inhibition) of the same compound?
A: The Ki was 4 µM.

Q: What about the CYP2C8 kinact ([9]; time-dependent inhibition) of the same compound?
A: Its CYP2C8 kinact is 0.72 h⁻¹.

Q: What about the Compound type [10] of the same compound?
A: Its Compound type is “Diprotic base”.

Q: What about the logP [10] of the same compound?
A: Its logP is 2.72.

Q: What about the “pKa (first value)” value [10] of the same compound?
A: The value was 3.41.

Q: And the “pKa (second value)” value [10]?
A: Its value is 4.49.

Q: And the “Clint in vitro HLM, CYP3A4” value [11]?
A: Its value is 23.6 µL/min/mg.

Q: Which blood plasma ratio ([3]; blood) does the source give for `CC#CC(=O)N1CCC[C@H]1c1nc(-c2ccc(C(=O)Nc3ccccn3)cc2)c2c(N)nccn12` [Acalabrutinib] here?
A: The blood plasma ratio was 0.787.

Q: What about the “in vivo total clearance” value [12] of the same compound?
A: Its value is 169 L/h.

Q: What about the “unchanged acalabrutinib, share of excreted dose” value ([4]; human mass-balance study) of the same compound?
A: The value was 1.2%.

Q: What about the Ki [6] of the same compound?
A: The Ki was 11.3 µM.

Q: And the efflux ratio at 1 μM [13]?
A: The efflux ratio at 1 μM was 42.

Q: What about the “induction of metabolism of CYP2B6 marker substrate” value [14] of the same compound?
A: Its value is “did not cause significant induction”.

Q: What about the “investigator-assessed overall response rate” value [15] of the same compound?
A: The value was 81%.

Q: What about the P-gp inhibition [16] of the same compound?
A: The P-gp inhibition was “not a P‐gp inhibitor”.

Q: And the “induction of metabolism of CYP1A2 marker substrate” value [17]?
A: The value was “did not cause significant induction”.

Q: And the “induction of metabolism of CYP3A4 marker substrate” value [18]?
A: Its value is “did not cause significant induction”.

Q: What about the fraction unbound ([7]; plasma) of the same compound?
A: Its fraction unbound is 0.026.

Q: And the Ki ([19]; CYP3A4 Ki, reversible inhibition)?
A: Its Ki is 23.9 µM.

Q: And the kinact ([19]; human)?
A: Its kinact is 0.000308 s⁻¹.

Q: What about the “share of CYP3A in the formation of CYP metabolites” value [20] of the same compound?
A: Its value is ~ 90%.

Q: What about the “relative contribution of CYP-mediated metabolic pathway” value ([20]; two male donors) of the same compound?
A: The value was 79%.

Q: What about the “relative contribution of glutathione metabolic pathway” value ([20]; two male donors) of the same compound?
A: Its value is 21%.

Q: And the “acalabrutinib AUC with rifampicin, reduced to % of control” value [21]?
A: Its value is ~ 20%.

Q: And the “CLR (renal clearance)” value ([8]; clinical study ACE-HV-009)?
A: Its value is 1.33 L/h.

Q: And the absolute oral bioavailability ([8]; healthy subjects)?
A: Its absolute oral bioavailability is 25%.

Q: What about the oral half-life ([8]; healthy subjects) of the same compound?
A: The oral half-life was “about 1.57 hours”.

Q: And the “accumulation after multiple doses” value ([8]; patients)?
A: The value was “no accumulation”.

Q: What about the overall response rate [22] of the same compound?
A: Its overall response rate is 95%.

Q: And the Ki [9]?
A: The Ki was 20.6 µM.

Q: And the “CYP3A4 CLint” value ([23]; Retrograde model, total CYP3A4 clearance)?
A: Its value is 9.63 µL/min/pmol.

Q: What about the microsomal CLint ([23]; human, liver microsomes) of the same compound?
A: The microsomal CLint was 290 µL/min/mg.

Q: And the “CYP3A4 CLint” value ([23]; the rest to other metabolites)?
A: Its value is 8.14 µL/min/pmol.

Q: And the Compound type [10]?
A: The Compound type was “Diprotic base”.

Q: What about the pKa ([10]; pKa (first value)) of the same compound?
A: Its pKa is 3.54.

Source: article PMC6656940 (CPT: Pharmacometrics & Systems Pharmacology, 2019)
